Pf Dd2 inh = blocks growth of Plasmodium falciparum Dd2 parasites; P. falciparum Dd2 growth, SYBR Green, 72 h; hits give low values; activity change, % at 10 µM; 94,000 tested, 2.3% active; in the data active = activity change below about -80%; inconclusive = no clear call, values can overlap the other calls
IDH1 mut inh = IDH1 R132H (human) inhibition | IDH1 R132H reductase, diaphorase/resazurin fluorescence, 60 min | AID 624101 | O75874 | inhibition, % at 10 µM | 70,000 tested, 0.18% active; in the data active = inhibition above about 34%; inconclusive = no clear call, values can overlap the other calls; inactive = below about 11%
KDM4C inh = inhibitors of human demethylase GASC-1 KDM4C; GST-KDM4C 2-372, H3K9me3 peptide, LANCE TR-FRET; inhibition, % at 12.5 µM; 96,000 tested, 0.15% active;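 active = mean replicate inhibition above about 25%, with at least 55% of replicates also reaching it, limit read from the data, passing the limit was not always enough; inconclusive = only one of those two conditions met; inactive = neither condition met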
Target sequence (Q9H3R0 2-372 limits assumed): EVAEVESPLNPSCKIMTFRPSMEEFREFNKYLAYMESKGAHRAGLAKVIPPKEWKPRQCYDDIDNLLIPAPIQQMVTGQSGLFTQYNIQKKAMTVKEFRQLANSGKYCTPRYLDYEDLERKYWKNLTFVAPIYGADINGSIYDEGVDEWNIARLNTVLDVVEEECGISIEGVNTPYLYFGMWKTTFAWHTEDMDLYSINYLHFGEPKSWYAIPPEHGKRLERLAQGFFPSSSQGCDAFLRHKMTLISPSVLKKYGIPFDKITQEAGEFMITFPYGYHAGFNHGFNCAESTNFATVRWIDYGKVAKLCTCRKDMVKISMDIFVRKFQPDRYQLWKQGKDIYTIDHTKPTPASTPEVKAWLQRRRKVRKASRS
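Material: N-terminal GST-fused human GASC-1 (KDM4C) fragment, residues 2-372. Input: 10 nM enzyme. Incubation: enzyme reaction 30 min, then detection 60 min, both room temperature. Doses: one test concentration per compound. Read-out basis: inhibition from TR-FRET ratio decrease. Detection: LANCE TR-FRET, excitation 340 nm, emissions 618 and 671 nm.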
T cruzi growth-1 = inhibitors of T. cruzi proliferation; T. cruzi beta-gal in NIH3T3, GalScreen luminescence, 90 h; inhibition, % at 8.34 µM; 77,000 tested, 5.9% active; AID 624255;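 active = mean inhibition above about 93%, with at least 55% of replicates each passing it, limit read from the data, passing the limit was not always enough; inconclusive = only one of those two conditions holds; inactive = neither condition holds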
T cruzi growth-2 = blocks T. cruzi growth in NIH3T3 host cells | shares compounds with T cruzi growth-1 | T. cruzi beta-gal in NIH3T3, GalScreen luminescence, 90 h | inhibition, % at 8.35 µM | 5,600 tested, 72% active | AID 651739;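 active = mean replicate inhibition above about 95% and at least 55% of replicates individually reaching it, limit read from the data; inconclusive = only one of the two criteria is met; inactive = neither criterion is met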
T cruzi growth-3 = Trypanosoma cruzi proliferation inhibition. shares compounds with T cruzi growth-1. T. cruzi beta-gal in NIH3T3, GalScreen luminescence, 90 h. inhibition, % at 2.09 µM. 5,600 tested, 21% active. AID 651740;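 active = mean inhibition above about 95%, with at least 55% of replicates also reaching it, limit read from the data; inconclusive = meets just one of the two conditions; inactive = meets neither condition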
NIH3T3 tox = NIH/3T3 (mouse) viability loss; cytotoxicity (signal decrease), % at 8.35 µM; shares compounds with T cruzi growth-1; 5,600 tested, 14% active; NIH/3T3 viability, CellTiter-Glo ATP luminescence, 90 h; AID 651742;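 active = mean signal decrease across replicates above about 35% based on untreated-well scatter, with enough replicates individually passing, limit read from the data; inconclusive = no rule stated though some were filed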
NIH3T3 tox 2 = NIH/3T3 (mouse) viability loss; shares compounds with T cruzi growth-1; NIH/3T3 viability, CellTiter-Glo ATP luminescence, 90 h; inhibition, % at 24.9 µM; 5,600 tested, 56% active;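 active = mean loss of cell viability signal at or above a set limit, and enough replicates individually reaching it; inconclusive = meets only the mean limit or only the replicate share; inactive = meets neither condition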
A number is an active result; 0 = inactive; ? = inconclusive; - = no result shown; ! = a repeat was not active. An excerpt weighted towards active compounds, which were near 5.9% of everything screened.

SMILES	Pf Dd2 inh	IDH1 mut inh	KDM4C inh	T cruzi growth-1	T cruzi growth-2	T cruzi growth-3	NIH3T3 tox	NIH3T3 tox 2
N#Cc1ccc(-c2ccc3c(c2)[C@H]2[C@H](CCN2S(=O)(=O)c2cccc(F)c2)[C@H](CO)N3)cc1	0	-	0	0	-	-	-	-
CC(C)NC(=O)N(C)C[C@@H]1Oc2cc(C#Cc3cccc(F)c3)ccc2S(=O)(=O)N([C@@H](C)CO)C[C@H]1C	0	0	0	0	-	-	-	-
O=C(OCc1ccccc1[N+](=O)[O-])c1cccc(-c2nnc(-c3ccccc3)o2)c1	-	0	-	-	-	-	-	-
C[C@@H]1CCCCO[C@H](CN(C)S(=O)(=O)c2ccc(Cl)cc2)[C@@H](C)CN([C@H](C)CO)C(=O)c2cc(NC(=O)NC3CCCCC3)ccc2O1	-	0	0	0	-	-	-	-
COc1ccc(S(=O)(=O)Nc2ccc3c(c2)CC(=O)N([C@H](C)CO)C[C@H](C)[C@H](CN(C)S(=O)(=O)c2ccc(Cl)cc2)O3)cc1	0	0	0	0	-	-	-	-
O=C(c1ccncc1)N1CCCCN2[C@H](C1)[C@@H](c1ccc(C#Cc3ccccn3)cc1)[C@@H]2CO	0	-	0	107.7	105.2	0	0	0
CNC[C@@H]1Oc2cc(C#Cc3ccccn3)ccc2S(=O)(=O)N([C@H](C)CO)C[C@H]1C	0	0	0	103	110	0	0	0
C[C@H](CO)N1C[C@H](C)[C@H](CN(C)S(=O)(=O)c2ccc(Cl)cc2)OCCCC[C@H](C)Oc2ccc(N(C)C)cc2C1=O	0	0	0	100	110	0	0	0
O=C(C[C@H]1CC[C@@H]2[C@H](COC[C@@H](O)CN2Cc2cccc(Cl)c2)O1)NCC1CCCCC1	-	-	0	111	0	0	0	0
COC(=O)[C@@H]1[C@@H](CO)[C@@H]2Cn3c(ccc(-c4ccc(F)cc4)c3=O)[C@@H]2N1C(=O)C1CCC1	-	-	0	114	0	0	0	0
O=S(=O)(c1ccccc1F)N1C[C@H]2[C@@H](c3ccccc31)[C@@H](CO)N2Cc1ccc2c(c1)OCO2	0	-	0	98.7	103.0	100.4	0	0
COc1ccc(N(CC(=O)Nc2ccc(I)cc2C)S(C)(=O)=O)cc1Cl	-	0	-	-	-	-	-	-
Cc1ccc(-c2nnc3c4ccccc4c(C)nn23)cc1S(=O)(=O)N(C)CCO	-	0	-	-	-	-	-	-
C[C@@H]1CN([C@@H](C)CO)S(=O)(=O)c2ccc(C3=CCCC3)cc2O[C@H]1CN(C)Cc1cccnc1	0	77	0	?	105	99	47	46
CS(=O)(=O)N(CC(=O)Nc1cc(C(F)(F)F)ccc1Cl)c1cccc(F)c1	-	0	-	-	-	-	-	-
C[C@@H]1CN([C@H](C)CO)C(=O)c2cc(NC(=O)Nc3ccc(C(F)(F)F)cc3)ccc2O[C@@H](C)CCCCO[C@H]1CN(C)C(=O)c1ccccc1	0	-	0	?	103	113	0	0
COc1ccc(S(=O)(=O)N(C)CC(=O)Nc2cccc(C(F)(F)F)c2)cc1Cl	-	0	-	-	-	-	-	-
CCC(Oc1cccc(NC(=O)c2cccc(OC)c2)c1)C(=O)c1ccccc1 (stereo unspecified)	-	0	-	-	-	-	-	-
C[C@@H]1CN([C@H](C)CO)C(=O)c2cc(NC(=O)Nc3ccc(F)cc3)ccc2O[C@@H](C)CCCCO[C@@H]1CN(C)Cc1ccc2c(c1)OCO2	?	-	0	0	-	-	-	-
COc1ccc(S(=O)(=O)N(C)C[C@H]2Oc3c(NC(=O)Nc4cccc5ccccc45)cccc3C(=O)N([C@H](C)CO)C[C@@H]2C)cc1	0	-	-	117	108	0	0	0
CC(=O)N(C)C[C@H]1Oc2cc(C#CC3CCCCC3)ccc2S(=O)(=O)N([C@@H](C)CO)C[C@@H]1C	0	-	0	?	108	0	0	56
C[C@@H]1CN([C@@H](C)CO)S(=O)(=O)c2ccc(C#CC3CCCCC3)cc2O[C@H]1CN(C)C	0	0	0	118	104	101	38	104
C[C@H](CO)N1C[C@H](C)[C@H](CN(C)S(=O)(=O)c2ccccc2)Oc2ncc(/C=C/c3ccccc3)cc2C1=O	0	0	0	113!	?	0	0	71
CCc1ccccc1NC(=O)Cn1nc([N+](=O)[O-])cc1C	-	0	-	-	-	-	-	-
O=C(C[C@@H]1CC[C@H]2[C@@H](COC[C@H](O)CN2C(=O)Nc2ccc(Cl)c(Cl)c2)O1)NCc1ccccc1	0	-	0	0	-	-	-	-
SMILES	Pf Dd2 inh	IDH1 mut inh	KDM4C inh	T cruzi growth-1	T cruzi growth-2	T cruzi growth-3	NIH3T3 tox	NIH3T3 tox 2
Cc1cccc(OCC(=O)Nc2cccc(-c3nc4cc(C)ccc4o3)c2)c1	-	0	-	-	-	-	-	-
CCc1ccc(O)c(NC(=S)NC(=O)COc2ccc(C)cc2C)c1	-	0	-	-	-	-	-	-
C[C@@H]1CN([C@@H](C)CO)S(=O)(=O)c2ccc(C#Cc3ccccc3)cc2O[C@H]1CN(C)S(=O)(=O)c1ccccc1F	?	0	0	124	109	0	41	47
CNC[C@H]1Oc2cc(C#Cc3ccc(OC)cc3)ccc2S(=O)(=O)N([C@@H](C)CO)C[C@@H]1C	0	0	0	108.6	103.5	0	0	104.7
COc1ccc(NC(=O)Nc2ccc3c(c2)C(=O)N([C@@H](C)CO)C[C@@H](C)[C@H](CN(C)Cc2ccccc2)OCCCC[C@@H](C)O3)cc1	0	0	0	97.9	110.5	0	0	0
C[C@H](CO)N1C[C@H](C)[C@@H](CN(C)C(=O)Nc2cccc(Cl)c2Cl)OCc2ccccc2-c2c(n(C)c3ccccc23)C1=O	0	-	0	-	-	-	-	-
C[C@H]1CCCCO[C@@H](CN(C)C(=O)Cc2ccccc2)[C@@H](C)CN([C@@H](C)CO)C(=O)c2cc(NS(=O)(=O)c3ccc(Cl)cc3)ccc2O1	0	-	0	101	109	0	0	0
C[C@H]1CN([C@@H](C)CO)S(=O)(=O)c2ccc(C#Cc3ccccc3F)cc2O[C@@H]1CN(C)C(=O)Cc1ccccc1	0	0	0	121	106	107	0	103
CC12CCC(C(=O)Nc3ccncc3)(c3nc4ccccc4nc31)C2(C)C (stereo unspecified)	-	0	-	-	-	-	-	-
Cn1c(Cc2cccc3ccccc23)nnc1SCC(=O)N1CCc2ccccc21	-	0	-	-	-	-	-	-
Cc1cc2nc(-c3cccc(NC(=O)COc4ccc(Cl)cc4)c3C)oc2cc1C	-	0	-	-	-	-	-	-
CNC[C@@H]1OCCCC[C@H](C)Oc2ccc(NS(=O)(=O)c3ccc(C)cc3)cc2C(=O)N([C@@H](C)CO)C[C@H]1C	0	-	0	0	-	-	-	-
